ChEMBL document CHEMBL4354843, “Structure-Based Design of a Potent and Selective Covalent Inhibitor for SRC Kinase That Targets a P-Loop Cysteine” (J Med Chem, 2020)

Experiments:
MDA-MB-231 = assay: Antiproliferative activity against human MDA-MB-231 cells assessed as reduction in cell viability incubated for 72 hrs by cell-titer glo assay; conditions: MDA-MB-231, 72 h
[1] = tested on: Tyrosine-protein kinase ABL1 (Homo sapiens), P00519 [F317I]; assay: Binding affinity to human phosphorylated ABL1 F317I mutant (S229 to K512 residues) expressed in mammalian expression system assessed as residual binding level at 1 uM by Kinomescan method relative to control
Method in brief: (§1)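 KinomeScan active site-directed competition binding panel (468 kinases), compound tested at 1 μM. Result expressed as remaining kinase signal versus DMSO control (percent of control).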

[2] = molecular target: Tyrosine-protein kinase ABL2 (Homo sapiens) (UniProt P42684); assay: Binding affinity to wild-type human ABL2 (A248 to G542 residues) expressed in bacterial expression system assessed as residual binding level at 1 uM by Kinomescan method relative to control
Method in brief: (§2)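 KinomeScan, an active site-directed competition binding panel of 468 kinases. The test compound was at 1 μM. The readout is remaining kinase binding as a percentage of the DMSO control. Scores above 35% were treated as weak binding and not listed.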

[3] = molecular target: RAC-alpha serine/threonine-protein kinase (Homo sapiens) (UniProt P31749); assay: Binding affinity to wild-type human partial length AKT1 expressed in bacterial expression system assessed as residual binding level at 1 uM by Kinomescan method relative to control
[4] = molecular target: Calcium/calmodulin-dependent protein kinase type 1 (Homo sapiens) (UniProt Q14012); assay: Binding affinity to wild-type human full length CAMK1 (M1 to L370 residues) expressed in bacterial expression system assessed as residual binding level at 1 uM by Kinomescan method relative to control
Method in brief: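 Active-site-directed KinomeScan competition binding panel covering 468 kinases, compound tested at 1 μM. Each readout is the kinase signal remaining with compound, expressed as a percentage of the DMSO control. […]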

[5] = molecular target: Macrophage colony-stimulating factor 1 receptor (Homo sapiens) (UniProt P07333); assay: Binding affinity to wild-type human partial length autoinhibited CSF1R (Y538 to S939 residues) expressed in mammalian expression system assessed as residual binding level at 1 uM by Kinomescan method relative to control
Chain of Macrophage colony-stimulating factor 1 receptor (Homo sapiens) (P07333 whole entry, the tested form may be a part): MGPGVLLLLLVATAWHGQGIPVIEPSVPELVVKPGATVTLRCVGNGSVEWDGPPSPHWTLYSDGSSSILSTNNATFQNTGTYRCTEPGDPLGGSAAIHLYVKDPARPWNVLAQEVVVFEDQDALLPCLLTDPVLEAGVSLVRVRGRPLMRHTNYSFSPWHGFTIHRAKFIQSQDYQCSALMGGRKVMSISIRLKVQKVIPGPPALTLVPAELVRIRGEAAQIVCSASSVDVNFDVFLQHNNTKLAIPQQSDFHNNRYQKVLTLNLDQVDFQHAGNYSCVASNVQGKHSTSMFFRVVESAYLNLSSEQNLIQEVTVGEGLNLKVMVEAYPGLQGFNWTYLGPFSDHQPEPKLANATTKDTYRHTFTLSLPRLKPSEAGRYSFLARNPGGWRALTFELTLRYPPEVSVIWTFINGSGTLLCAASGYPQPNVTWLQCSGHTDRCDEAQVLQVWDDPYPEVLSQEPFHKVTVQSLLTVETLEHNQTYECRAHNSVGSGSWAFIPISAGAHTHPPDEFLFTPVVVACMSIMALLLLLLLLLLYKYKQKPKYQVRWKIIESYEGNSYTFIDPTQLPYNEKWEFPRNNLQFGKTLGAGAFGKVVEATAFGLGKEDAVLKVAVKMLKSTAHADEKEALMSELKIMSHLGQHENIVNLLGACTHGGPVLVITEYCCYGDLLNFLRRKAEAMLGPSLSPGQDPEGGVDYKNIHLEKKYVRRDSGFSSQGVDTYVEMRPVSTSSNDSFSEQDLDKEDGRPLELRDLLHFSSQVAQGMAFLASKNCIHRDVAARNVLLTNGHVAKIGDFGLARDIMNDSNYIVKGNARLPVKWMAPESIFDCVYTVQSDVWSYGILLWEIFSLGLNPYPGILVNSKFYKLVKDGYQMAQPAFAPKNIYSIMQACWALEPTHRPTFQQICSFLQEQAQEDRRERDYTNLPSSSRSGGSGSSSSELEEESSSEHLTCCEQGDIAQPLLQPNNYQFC
Method in brief: (§3)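 Active site-directed competition binding panel (KinomeScan, 468 kinases). Test compound at 1 μM. Read-out is kinase binding remaining versus DMSO control, expressed as percent of control. Scores above 35% are treated as weak binding.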

[6] = molecular target: Casein kinase I isoform alpha (Homo sapiens) (UniProt P48729); assay: Binding affinity to wild-type human partial length CSNK1A1 (M1 to L450 residues) expressed in mammalian expression system assessed as residual binding level at 1 uM by Kinomescan method relative to control
Method in brief: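 Active-site-directed competition binding panel of 468 kinases (KinomeScan), compound at 1 μM. The read-out is kinase remaining bound, given as a percentage of the DMSO control. […]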

[7] = molecular target: Mitogen-activated protein kinase 7 (Homo sapiens) (UniProt Q13164); assay: Binding affinity to wild-type human partial length ERK5 (M1 to A409 residues) expressed in bacterial expression system assessed as residual binding level at 1 uM by Kinomescan method relative to control
[8] = tested on: Receptor-type tyrosine-protein kinase FLT3 (Homo sapiens), P36888 [D835H]; assay: Binding affinity to human partial length FLT3 D835H mutant (V592 to Y969 residues) expressed in bacterial expression system assessed as residual binding level at 1 uM by Kinomescan method relative to control; method in brief: as §1
[9] = tested on: Mast/stem cell growth factor receptor Kit (Homo sapiens), P10721 [D816V]; assay: Binding affinity to human partial length KIT D816V mutant (I571 to D952 residues) expressed in bacterial expression system assessed as residual binding level at 1 uM by Kinomescan method relative to control; method in brief: as §1
[10] = molecular target: MAP/microtubule affinity-regulating kinase 3 (Homo sapiens) (UniProt P27448); assay: Binding affinity to wild-type human full length MARK3 (M1 to L729 residues) expressed in bacterial expression system assessed as residual binding level at 1 uM by Kinomescan method relative to control; method in brief: as §2
[11] = molecular target: MAP kinase-interacting serine/threonine-protein kinase 1 (Homo sapiens) (UniProt Q9BUB5); assay: Binding affinity to wild-type human full length MKNK1 (M1 to L424 residues) expressed in mammalian expression system assessed as residual binding level at 1 uM by Kinomescan method relative to control
Method in brief: (§4)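 Active-site-directed competition binding panel (KinomeScan) covering 468 kinases. Test agent was screened at 1 μM. The read-out is the remaining kinase signal expressed relative to a DMSO control. Scores above 35%, taken as weak binding, were not reported.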

[12] = molecular target: Myosin light chain kinase, smooth muscle (Homo sapiens) (UniProt Q15746); assay: Binding affinity to wild-type human full length MYLK (M854 to E1845 residues) expressed in mammalian expression system assessed as residual binding level at 1 uM by Kinomescan method relative to control; method in brief: as §4
Chain of Myosin light chain kinase, smooth muscle (Homo sapiens) (Q15746 whole entry, the tested form may be a part, canonical isoform): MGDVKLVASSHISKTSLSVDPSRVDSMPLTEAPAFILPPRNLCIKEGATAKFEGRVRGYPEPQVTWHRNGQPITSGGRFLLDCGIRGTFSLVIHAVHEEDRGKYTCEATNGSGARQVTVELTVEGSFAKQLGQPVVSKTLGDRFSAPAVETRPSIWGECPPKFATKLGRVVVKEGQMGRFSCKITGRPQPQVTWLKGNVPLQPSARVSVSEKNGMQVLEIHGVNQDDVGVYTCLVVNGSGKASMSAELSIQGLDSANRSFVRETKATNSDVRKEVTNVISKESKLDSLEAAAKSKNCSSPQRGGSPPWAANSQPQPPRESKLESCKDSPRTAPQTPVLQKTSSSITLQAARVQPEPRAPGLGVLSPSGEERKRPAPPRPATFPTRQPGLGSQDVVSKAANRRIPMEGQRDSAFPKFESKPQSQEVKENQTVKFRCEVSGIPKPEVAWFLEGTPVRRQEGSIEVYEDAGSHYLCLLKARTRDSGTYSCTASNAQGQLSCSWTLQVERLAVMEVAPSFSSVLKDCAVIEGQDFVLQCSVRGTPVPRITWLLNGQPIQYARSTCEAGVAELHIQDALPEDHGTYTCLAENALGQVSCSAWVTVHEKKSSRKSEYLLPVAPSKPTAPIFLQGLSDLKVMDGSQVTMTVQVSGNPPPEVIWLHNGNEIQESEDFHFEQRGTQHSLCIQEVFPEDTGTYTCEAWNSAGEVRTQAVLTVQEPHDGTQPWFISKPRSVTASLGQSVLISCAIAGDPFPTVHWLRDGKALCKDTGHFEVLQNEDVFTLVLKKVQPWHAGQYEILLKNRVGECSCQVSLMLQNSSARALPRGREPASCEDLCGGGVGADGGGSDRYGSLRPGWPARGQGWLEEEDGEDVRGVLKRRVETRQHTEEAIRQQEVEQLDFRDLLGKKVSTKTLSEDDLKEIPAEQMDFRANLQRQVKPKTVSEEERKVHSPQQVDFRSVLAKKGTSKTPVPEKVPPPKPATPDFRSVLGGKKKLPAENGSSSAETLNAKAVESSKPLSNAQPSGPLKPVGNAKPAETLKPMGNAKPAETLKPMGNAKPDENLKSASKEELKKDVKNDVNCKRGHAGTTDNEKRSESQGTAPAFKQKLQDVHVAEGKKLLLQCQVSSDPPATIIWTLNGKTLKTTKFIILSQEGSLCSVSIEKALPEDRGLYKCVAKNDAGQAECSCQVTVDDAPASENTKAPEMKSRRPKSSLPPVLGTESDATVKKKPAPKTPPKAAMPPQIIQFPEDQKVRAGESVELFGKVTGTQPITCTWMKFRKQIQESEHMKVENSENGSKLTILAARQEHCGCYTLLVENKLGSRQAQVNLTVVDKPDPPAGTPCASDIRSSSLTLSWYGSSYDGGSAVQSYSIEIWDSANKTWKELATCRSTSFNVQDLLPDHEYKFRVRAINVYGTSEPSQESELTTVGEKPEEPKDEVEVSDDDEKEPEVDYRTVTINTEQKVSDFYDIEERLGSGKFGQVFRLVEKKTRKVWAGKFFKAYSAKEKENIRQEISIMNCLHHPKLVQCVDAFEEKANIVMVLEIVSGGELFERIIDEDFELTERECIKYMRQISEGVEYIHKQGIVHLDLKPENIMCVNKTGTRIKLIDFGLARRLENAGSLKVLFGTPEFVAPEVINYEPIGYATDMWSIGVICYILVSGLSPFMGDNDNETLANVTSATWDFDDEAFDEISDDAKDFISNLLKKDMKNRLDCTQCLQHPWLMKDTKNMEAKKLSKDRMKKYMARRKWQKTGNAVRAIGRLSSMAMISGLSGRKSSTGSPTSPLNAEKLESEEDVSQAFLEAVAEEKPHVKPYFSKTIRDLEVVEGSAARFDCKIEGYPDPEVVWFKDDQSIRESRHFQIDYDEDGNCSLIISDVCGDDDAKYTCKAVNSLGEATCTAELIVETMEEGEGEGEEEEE

[13] = tested on: Phosphatidylinositol 4,5-bisphosphate 3-kinase catalytic subunit alpha isoform (Homo sapiens), P42336 [E545K]; assay: Binding affinity to human partial length PIK3CA E545K mutant (R108 to N1068 residues) expressed in mammalian expression system assessed as residual binding level at 1 uM by Kinomescan method relative to control; method in brief: as §1
[14] = molecular target: Ribosomal protein S6 kinase alpha-4 (Homo sapiens) (UniProt O75676); assay: Binding affinity to wild-type human partial length C-terminal RPS6KA4 kinase domain 2 (M375 to T705 residues) expressed in mammalian expression system assessed as residual binding level at 1 uM by Kinomescan method relative to control
Chain of Ribosomal protein S6 kinase alpha-4 (Homo sapiens) (O75676 whole entry, looked up, the tested form may be a part): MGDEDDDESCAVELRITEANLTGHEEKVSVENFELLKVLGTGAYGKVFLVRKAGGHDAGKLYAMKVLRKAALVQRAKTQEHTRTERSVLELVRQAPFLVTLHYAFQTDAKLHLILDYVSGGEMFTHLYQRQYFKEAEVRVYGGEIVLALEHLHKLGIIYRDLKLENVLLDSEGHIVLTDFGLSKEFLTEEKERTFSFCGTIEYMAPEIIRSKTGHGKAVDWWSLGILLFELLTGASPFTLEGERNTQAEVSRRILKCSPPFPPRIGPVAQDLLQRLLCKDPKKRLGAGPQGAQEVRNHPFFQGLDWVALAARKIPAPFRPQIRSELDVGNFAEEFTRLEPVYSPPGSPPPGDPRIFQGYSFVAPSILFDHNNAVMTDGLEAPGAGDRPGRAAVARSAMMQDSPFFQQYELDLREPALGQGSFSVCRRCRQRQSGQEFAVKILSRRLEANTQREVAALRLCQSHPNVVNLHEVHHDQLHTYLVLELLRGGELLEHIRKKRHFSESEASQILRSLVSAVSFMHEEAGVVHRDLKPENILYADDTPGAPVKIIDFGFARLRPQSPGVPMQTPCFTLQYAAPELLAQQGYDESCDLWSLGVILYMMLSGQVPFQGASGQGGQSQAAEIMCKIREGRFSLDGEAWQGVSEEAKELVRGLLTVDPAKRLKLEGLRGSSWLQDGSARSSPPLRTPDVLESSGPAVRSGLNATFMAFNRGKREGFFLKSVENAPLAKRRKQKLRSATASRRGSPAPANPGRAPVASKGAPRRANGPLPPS

[15] = molecular target: Uncharacterized serine/threonine-protein kinase SBK3 (Homo sapiens) (UniProt P0C264); assay: Binding affinity to wild-type human partial length SgK110 (L22 to R329 residues) expressed in bacterial expression system assessed as residual binding level at 1 uM by Kinomescan method relative to control; method in brief: as §3
Chain of Uncharacterized serine/threonine-protein kinase SBK3 (Homo sapiens) (P0C264 whole entry, the tested form may be a part): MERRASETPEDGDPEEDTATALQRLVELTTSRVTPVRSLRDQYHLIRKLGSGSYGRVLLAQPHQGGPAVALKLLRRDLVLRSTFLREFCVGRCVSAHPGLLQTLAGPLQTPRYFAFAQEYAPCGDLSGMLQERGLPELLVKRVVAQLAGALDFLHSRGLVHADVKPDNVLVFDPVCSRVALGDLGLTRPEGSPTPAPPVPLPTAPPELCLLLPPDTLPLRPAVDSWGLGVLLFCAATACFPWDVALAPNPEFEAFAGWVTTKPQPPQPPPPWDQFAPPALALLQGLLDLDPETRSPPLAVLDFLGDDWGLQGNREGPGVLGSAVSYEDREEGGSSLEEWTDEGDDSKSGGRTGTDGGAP

[16] = molecular target: Serine/threonine-protein kinase tousled-like 1 (Homo sapiens) (UniProt Q9UKI8); assay: Binding affinity to wild-type human partial length TLK1 (K447 to A754 residues) expressed in bacterial expression system assessed as residual binding level at 1 uM by Kinomescan method relative to control
Chain of Serine/threonine-protein kinase tousled-like 1 (Homo sapiens) (Q9UKI8 whole entry, the tested form may be a part): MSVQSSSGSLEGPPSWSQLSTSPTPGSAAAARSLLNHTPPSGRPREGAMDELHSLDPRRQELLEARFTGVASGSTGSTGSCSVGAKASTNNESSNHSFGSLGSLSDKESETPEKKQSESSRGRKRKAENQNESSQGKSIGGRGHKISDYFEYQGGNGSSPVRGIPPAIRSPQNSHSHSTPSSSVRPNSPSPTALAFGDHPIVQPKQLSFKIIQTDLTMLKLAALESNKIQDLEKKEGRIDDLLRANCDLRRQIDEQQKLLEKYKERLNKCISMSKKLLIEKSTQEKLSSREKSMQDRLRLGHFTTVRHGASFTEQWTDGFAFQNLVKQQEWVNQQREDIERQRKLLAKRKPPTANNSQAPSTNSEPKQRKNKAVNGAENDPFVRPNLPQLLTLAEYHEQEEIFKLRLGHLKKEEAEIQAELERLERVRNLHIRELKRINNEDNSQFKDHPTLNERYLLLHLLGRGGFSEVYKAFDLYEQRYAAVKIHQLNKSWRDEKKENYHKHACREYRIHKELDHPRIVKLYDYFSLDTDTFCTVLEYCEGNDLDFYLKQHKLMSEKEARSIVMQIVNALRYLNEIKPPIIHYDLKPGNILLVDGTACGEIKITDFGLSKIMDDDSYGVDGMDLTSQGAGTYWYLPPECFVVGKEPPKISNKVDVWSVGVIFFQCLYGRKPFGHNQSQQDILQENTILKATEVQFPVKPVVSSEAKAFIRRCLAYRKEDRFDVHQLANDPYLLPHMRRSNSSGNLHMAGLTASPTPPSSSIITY

[17] = molecular target: Serine/threonine-protein kinase VRK2 (Homo sapiens) (UniProt Q86Y07); assay: Binding affinity to wild-type human partial length VRK2 (M1 to T336 residues) expressed in mammalian expression system assessed as residual binding level at 1 uM by Kinomescan method relative to control; method in brief: as §3
[18] = molecular target: Wee1-like protein kinase 2 (Homo sapiens) (UniProt P0C1S8); assay: Binding affinity to wild-type human partial length WEE2 (M204 to K492 residues) expressed in bacterial expression system assessed as residual binding level at 1 uM by Kinomescan method relative to control
[19] = molecular target: Serine/threonine-protein kinase 32C (Homo sapiens) (UniProt Q86UX6); assay: Binding affinity to wild-type human partial length YANK3 (M68 to G486 residues) expressed in bacterial expression system assessed as residual binding level at 1 uM by Kinomescan method relative to control

Structure (SMILES): C=CC(=O)Nc1ccccc1Nc1nc(Nc2ccc(N3CCN(C)CC3)cc2)ncc1C(=O)Nc1c(C)cccc1Cl
- IC50 (MDA-MB-231): 300 nM
- Activity [1]: 6.9%
- Activity [2]: 0.35%
- Activity [3]: 89%
- Activity [4]: 100%
- Activity [5]: 79%
- Activity [6]: 86%
- Activity [7]: 92%
- Activity [8]: 95%
- Activity [9]: 100%
- Activity [10]: 90%
- Activity [11]: 92%
- Activity [12]: 100%
- Activity [13]: 79%
- Activity [14]: 100%
- Activity [15]: 60%
- Activity [16]: 100%
- Activity [17]: 71%
- Activity [18]: 100%
- Activity [19]: 100%
